Calls of active or inactive are those of the source. No cut-off for these calls is given here. Some results are limits rather than exact numbers.

Test [1] addresses DNA polymerase I, thermostable (Thermus aquaticus) (UniProt P19821). In words: Inhibitory activity against taq polymerase at 20 uM; No inhibition.
For test [2], the target named is Telomerase reverse transcriptase (Homo sapiens, UniProt O14746). In words: Inhibitory activity against telomerase. The essentials: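 Modified TRAP with extract from exponentially growing A2780 ovarian carcinoma cells. Telomerase then inactivated at 80 °C for 5 min, CX primer and Taq added, 31 PCR cycles. Products analysed by denaturing PAGE with phosphorimaging/autoradiography, or by filter scintillation counting.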
Chain of Telomerase reverse transcriptase (O14746 whole entry): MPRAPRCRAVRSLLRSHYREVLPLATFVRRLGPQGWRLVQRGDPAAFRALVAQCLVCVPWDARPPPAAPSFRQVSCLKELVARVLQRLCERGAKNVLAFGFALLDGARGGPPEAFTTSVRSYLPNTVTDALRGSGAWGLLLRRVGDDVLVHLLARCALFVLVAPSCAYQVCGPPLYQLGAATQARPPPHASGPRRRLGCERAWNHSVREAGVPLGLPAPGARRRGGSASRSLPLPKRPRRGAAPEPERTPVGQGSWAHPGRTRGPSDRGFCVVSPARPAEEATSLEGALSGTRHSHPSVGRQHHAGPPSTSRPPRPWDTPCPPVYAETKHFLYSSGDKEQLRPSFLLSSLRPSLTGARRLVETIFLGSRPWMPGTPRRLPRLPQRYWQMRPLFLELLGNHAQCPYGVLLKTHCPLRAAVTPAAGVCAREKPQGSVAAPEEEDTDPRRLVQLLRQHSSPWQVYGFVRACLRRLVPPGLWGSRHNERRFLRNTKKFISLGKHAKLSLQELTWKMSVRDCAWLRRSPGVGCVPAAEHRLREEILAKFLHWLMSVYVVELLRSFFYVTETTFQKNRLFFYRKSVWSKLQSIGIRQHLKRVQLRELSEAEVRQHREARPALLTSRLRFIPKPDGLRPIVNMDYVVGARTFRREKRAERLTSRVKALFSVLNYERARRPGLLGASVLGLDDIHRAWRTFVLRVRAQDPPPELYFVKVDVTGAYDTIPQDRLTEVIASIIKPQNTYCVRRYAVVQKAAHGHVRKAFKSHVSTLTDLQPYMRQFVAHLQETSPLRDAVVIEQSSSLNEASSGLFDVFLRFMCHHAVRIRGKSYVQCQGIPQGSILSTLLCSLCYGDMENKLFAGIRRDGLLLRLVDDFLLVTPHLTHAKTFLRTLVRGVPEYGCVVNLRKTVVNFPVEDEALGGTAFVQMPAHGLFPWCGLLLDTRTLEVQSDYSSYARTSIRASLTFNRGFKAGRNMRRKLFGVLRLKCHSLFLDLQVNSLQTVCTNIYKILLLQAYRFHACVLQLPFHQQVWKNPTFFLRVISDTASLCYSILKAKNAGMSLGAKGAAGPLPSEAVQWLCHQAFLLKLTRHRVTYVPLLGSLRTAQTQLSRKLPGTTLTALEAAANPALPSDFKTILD

Test [3] has as its system SK-OV-3. In words: Cytotoxicity activity was measured in human ovarian cell line SKOV-3 using sulforhodamine B (SRB) assay. Format: functional, cell-based. The essentials: (§1)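 SRB growth-inhibition assay in human ovarian carcinoma cells: 3000–6000 cells/well attached overnight, then salts (dissolved at 500 μM in water) added in quadruplicate at final 0.05, 0.25, 1, 5 and 25 μM. After 96 h, cells fixed with ice-cold 10% TCA and stained with 0.4% SRB. Mean A540 expressed as % of untreated control; IC50 = concentration giving 50% growth inhibition.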
Background: The SRB assay estimates cell density from bound dye.

In test [4] the test system is A2780. In words: Cytotoxicity measured in human ovarian cell line A2780 using sulforhodamine B (SRB) assay. The test is classed as functional, cell-based. The essentials: as §1
In test [5] the target is DNA polymerase I, thermostable (Thermus aquaticus) (UniProt P19821). In words: Inhibitory activity against taq polymerase at 50 uM; Slight.
Chain of DNA polymerase I, thermostable (Thermus aquaticus) (P19821 whole entry): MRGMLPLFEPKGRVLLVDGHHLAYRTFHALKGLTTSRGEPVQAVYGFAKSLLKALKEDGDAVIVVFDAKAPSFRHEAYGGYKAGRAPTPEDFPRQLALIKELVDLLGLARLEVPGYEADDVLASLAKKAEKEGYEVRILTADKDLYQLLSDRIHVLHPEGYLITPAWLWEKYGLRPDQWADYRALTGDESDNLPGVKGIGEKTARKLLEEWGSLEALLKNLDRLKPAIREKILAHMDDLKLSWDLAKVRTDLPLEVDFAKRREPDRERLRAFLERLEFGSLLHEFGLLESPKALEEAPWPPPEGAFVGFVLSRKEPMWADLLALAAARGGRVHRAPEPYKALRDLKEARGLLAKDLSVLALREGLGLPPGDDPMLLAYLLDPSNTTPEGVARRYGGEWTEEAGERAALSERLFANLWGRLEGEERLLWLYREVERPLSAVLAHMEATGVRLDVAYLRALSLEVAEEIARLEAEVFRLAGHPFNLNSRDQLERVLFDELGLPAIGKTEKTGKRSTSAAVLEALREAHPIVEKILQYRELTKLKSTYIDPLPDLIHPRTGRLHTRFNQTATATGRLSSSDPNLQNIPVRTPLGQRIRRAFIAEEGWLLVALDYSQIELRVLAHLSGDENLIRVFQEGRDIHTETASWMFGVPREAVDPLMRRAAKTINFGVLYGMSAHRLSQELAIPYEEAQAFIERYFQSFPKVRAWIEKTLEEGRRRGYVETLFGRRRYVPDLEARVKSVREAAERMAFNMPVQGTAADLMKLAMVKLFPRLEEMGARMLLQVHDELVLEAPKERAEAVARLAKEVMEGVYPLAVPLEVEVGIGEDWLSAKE
Test [6] has as its system CH1. Put plainly: Cytotoxicity activity was measured in human ovarian cell line CH1 using sulforhodamine B (SRB) assay. Format: functional, cell-based. The essentials: as §1
Test [7] addresses DNA polymerase I, thermostable (Thermus aquaticus) (UniProt P19821). In words: Inhibitory activity against taq polymerase at 10 uM; No inhibition.
In test [8] the test system is A2780. Put plainly: Cytotoxicity activity of the compound was measured in human ovarian cell line A2780 using sulforhodamine B (SRB) assay. The test is classed as functional, cell-based. The essentials:
as §1

Test [9] has as its target DNA polymerase I, thermostable (Thermus aquaticus) (UniProt P19821). Put plainly: Inhibitory activity against taq polymerase at 50 uM; No inhibition.
In test [10] the test system is SK-OV-3. Put plainly: Cytotoxicity measured in human ovarian cell line SKOV-3 using sulforhodamine B (SRB) assay. The test is classed as functional, cell-based. The essentials: as §1
Test [11] has as its system CH1. In words: Cytotoxicity measured in human ovarian cell line CH1 using sulforhodamine B (SRB) assay. Format: functional, cell-based. The essentials: as §1
The target of test [12] is DNA polymerase I, thermostable (Thermus aquaticus) (UniProt P19821). In words: Inhibitory activity against taq polymerase at 50 uM; Significant.

As usually defined, the IC50 is the point on the concentration scale where inhibition reaches its midpoint. `C[N+]1(CCC(=O)Nc2ccc3c(c2)C(=O)c2cc(NC(=O)CC[N+]4(C)CCC(O)CC4)ccc2-3)CCC(O)CC1` (stereo unspecified): the inhibition result in test [1] and in [7] was “inactive” throughout. Further, the IC50 is over 20 µM in test [2], 4.7 µM in test [3], 2.4 µM in test [4] and 1.95 µM in [6]. Moreover, the inhibition result in test [5] was “Weak inhibition”.

As for `CN1CCN(CCC(=O)Nc2ccc3c(c2)C(=O)c2cc(NC(=O)CCN4CCN(C)CC4)ccc2-3)CC1`, the inhibition entry in test [1], in test [9] and in test [7] was “inactive” in each case. Besides, the IC50 in test [8] is over 25 µM; in test [2], 44 µM; in [10] it was over 25 µM; in test [11], over 25 µM.

As for `C[N+]1(CCC(=O)Nc2ccc3c(c2)C(=O)c2cc(NC(=O)CC[N+]4(C)CCCCC4CCO)ccc2-3)CCCCC1CCO` (stereo unspecified), the inhibition result in test [1] and in [7] was “inactive” each time. For the same molecule, the IC50 was over 20 µM in test [2], 5.2 µM in test [10], 3.15 µM in [11] and 5.2 µM in test [4]. Moreover, the inhibition entry in test [12] is given as “Significant”.
